Compound activity as filed in PubChem.
VIM-2 inh = inhibitors of Pseudomonas aeruginosa VIM-2 metallo-beta-lactamase. 0.89% of 290,000 active. purified VIM-2, nitrocefin hydrolysis, epi-absorbance fluorescence. AID 1527. inhibition, % at 5.6 µM;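 active = inhibition above the mean of all tested compounds plus 3 SD, cutoff set per screening run, cut at about 7.5% in these data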;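 also: red hydrolysis product quenches plate fluorescence so inhibitors raise well fluorescence; 0% = enzyme with DMSO and 100% = DMSO without enzyme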
PLCb3 inh = PLC-beta3 (human) inhibition, primary screen | Purified PLC-beta3, fluorogenic substrate, fluorescence | AID 720704 | 0.18% of 370,000 active | inhibition, % at 12.2 µM; in the data active = inhibition above about 11%;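 also: 0% = median of compound wells on plate and 100% = full blocker control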
PLC-gamma1 inh = blocks human PLC-gamma1 enzyme activity; purified PLC-gamma1, fluorogenic substrate, fluorescence; inhibition, % at 12.2 µM; P19174; 0.84% of 370,000 active
IMP-1 inh = inhibitors of Pseudomonas aeruginosa IMP-1 metallo-beta-lactamase; purified IMP-1, nitrocefin hydrolysis, epi-absorbance fluorescence; inhibition, % at 5.6 µM; 0.45% of 290,000 active; AID 1556;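 active = inhibition above the mean plus 3 SD of all compounds in the same screening run, cut at about 4.5% in these data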;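 also: 0% = IMP-1 with DMSO and 100% = DMSO wells lacking enzyme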
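Assay system: purified IMP-1; Quantity: IMP-1 0.2 nM before substrate addition; Medium: HEPES buffer pH 7.1 with ZnSO4 and Brij 35; Incubation: 15 min enzyme–compound preincubation, then 25 min nitrocefin reaction, 25 °C; Signal: fluorescence quenching readout, ex 480/em 530 nm; Controls: DMSO with and without IMP-1; Repeats: singlicate testing.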
PvdQ acylase = blocks Pseudomonas aeruginosa PvdQ acylase activity; 0.063% of 340,000 active; inhibition, % at 10 µM; purified PvdQ acylase, fluorescence plate reader; in the data active = inhibition above about 30%, passing the limit was not always enough;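 also: 0% = vehicle neutral wells and 100% = reference inhibitor wells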
PLCg1 ctr = PLC-gamma1 inhibition, counter-screen for PLC-beta3 hits; purified PLC-gamma1, fluorogenic substrate, fluorescence; shares compounds with PLC-gamma1 inh; AID 743258; inhibition, % at 12.3 µM; 3.1% of 3,300 active
PLCb3 confirm = confirmation of human PLC-beta3 inhibitors; purified PLC-beta3, fluorogenic substrate fluorescence; shares compounds with PLC-gamma1 inh; 1% of 3,300 active; inhibition, % at 12.3 µM; in the data active = inhibition above about 11%
Starred values were filed as active, the others as inactive; i = inactive; x = not tested or not shown. An excerpt weighted towards active compounds, which were near 2% of everything screened. Rule as the data show it, unless noted: active = inhibition above about 9.5%; inactive = the rest.

SMILES | VIM-2 inh | PLCb3 inh | PLC-gamma1 inh | IMP-1 inh | PvdQ acylase | PLCg1 ctr | PLCb3 confirm
O=C(CSc1nnc(CCCN2C(=O)c3cccc4cccc(c34)C2=O)n1-c1ccccc1)NCCCN1CCOCC1 | -3 | 3 | 11* | -3 | -13 | -8 | -2
COc1ccc(C(=O)Nc2ccc(S(=O)(=O)N3CCCCC3C)cc2)c(OC)c1OC (stereo unspecified) | -2 | 12* | 10* | -4 | 3 | 3 | -1
CCc1c(C)c2ccc(O)c(CN(C)C)c2oc1=O | -1 | i | i | -6 | -2 | x | x
C=CCN1C(=O)[C@@H](CC(=O)NCCCN2CCCC2=O)[C@]2(C(=O)OC)CCCCC=C12 | x | 3 | -1 | x | x | x | x
Cc1cccc(Oc2nccc(C(F)(F)F)c2C(=O)Nc2ccc(F)cc2F)c1 | -2 | -1 | 7 | -3 | -14 | x | x
O=C(O)c1ccc(S(=O)(=O)NCC2CCCO2)cc1 (stereo unspecified) | -2 | -3 | 11* | -4 | -10 | -2 | 3
COC(=O)[C@]12C[C@H](CC(=O)NCc3cccs3)C(=O)N(CCC3=CCCCC3)C1=C[C@H](C(C)C)O[C@@H]2C1CC1 | x | 0 | -1 | x | x | x | x
CC(=O)Nc1ccc(NC(=O)CSc2nc(N)c(NC(=O)c3ccco3)c(=O)[nH]2)cc1 | 0 | -4 | 12* | -2 | 3 | -2 | 3
COC[C@H]1CCCN1c1ccc2c(c1)OCCCN(C1CC1)S2(=O)=O | x | 0 | -1 | x | x | x | x
c1ccc(N2CCOCCOCCOCCOCC2)cc1 | -1 | 5 | 12* | -1 | -17 | 2 | 2
O=C(CSc1nc2nc(-c3cccs3)cc(C(F)(F)F)c2c(=O)[nH]1)Nc1c(F)c(F)c(F)c(F)c1F | -3 | -10 | -3 | -3 | 5 | x | x
CCOC(=O)N1CCN(C(=O)c2ccc(Cn3c(=S)[nH]c4cc5c(cc4c3=O)OCO5)cc2)CC1 | -6 | 4 | 12* | -3 | -3 | 4 | 1
CCOc1ccc(CCNC(=O)CCn2cccc2)cc1OCC | -2 | 5 | 11* | -1 | -6 | -3 | 2
CN1CCN(S(=O)(=O)c2cccc(C(=O)Oc3ccc(Br)cc3F)c2)CC1 | 0 | 0 | 11* | -2 | 0 | -4 | -1
COC(=O)[C@@]12CCCCC3=C1N(CCC3)C(=O)[C@H]2CC(=O)NCCC(C)C | x | 3 | 1 | x | x | x | x
CC1=NN(c2ccccc2)C(=O)/C1=C/c1cccs1 | -1 | 16* | 25* | -3 | -29 | 1 | -1
Cc1cc(C)c(C(=O)OCCNC(=O)c2cccnc2)cc1C | -1 | 1 | -1 | -1 | -1 | x | x
COc1ccc(/C=N/N2CCN(C)CC2)cc1O | -2 | 3 | 11* | -4 | -19 | 5 | 1
O=C(NCCCN1CCCC1=O)Nc1ccccc1F | 1 | -6 | 11* | -1 | -5 | -5 | 0
O=S(=O)(c1ccc(Cl)c(NC(=S)N/N=C/c2ccc(O)cc2)c1)N1CCOCC1 | 3 | -3 | -1 | -4 | -10 | x | x
CC(C)(C)c1ccc(S(=O)(=O)N2CCC(c3cn4ccccc4n3)CC2)cc1 | x | -82 | -57 | x | x | x | x
COC(=O)c1ccc(NC(=O)c2ccc(F)cc2)o1 | -2 | 1 | 2 | -2 | -3 | x | x
O=C(NCCCc1ccccc1)[C@H](Cc1ccccc1)NC1(C(=O)NCCc2c[nH]c3ccccc23)CCOCC1 | x | 3 | 3 | x | x | x | x
CCN(CC)CCCNC(=O)CSc1nc2cccnc2n1C | x | 1 | 2 | x | x | x | x
O=C(CCn1nnc(-c2cccs2)n1)N1CCOCC1 | x | -2 | -1 | x | x | x | x
SMILES | VIM-2 inh | PLCb3 inh | PLC-gamma1 inh | IMP-1 inh | PvdQ acylase | PLCg1 ctr | PLCb3 confirm
O=[N+]([O-])c1ccc(C(O)C(CO)NC(=S)Nc2ccccc2)cc1 (stereo unspecified) | -3 | -1 | 9.8* | -1 | -5 | -6 | 1
CCC(=O)Nc1cccc2ccccc12 | -4 | -3 | 11* | -3 | -19 | 6 | 3
CC(C)(C)C1=Nn2c(nnc2-c2ccc(C(C)(C)C)cc2)SC1 | x | 0 | -1 | x | x | x | x
COc1ccc(C(c2nnnn2Cc2ccccc2)N2CCN(C/C=C/c3ccccc3)CC2)cc1 (stereo unspecified) | x | 1 | 14* | x | x | -2 | -1
CC(C)C[C@@H]1COc2cc(Br)ccc2S(=O)(=O)N1Cc1cn(CCC2OCCCO2)nn1 | x | -6 | 5 | x | x | x | x
O=C(NC(=S)Nc1ccc(S(=O)(=O)N2CCCCC2)cc1)c1ccc(Cl)cc1 | -5 | 1 | 0 | -2 | -6 | x | x
CCOC(=O)c1c(C)oc2ccc(OCC(N)=O)cc12 | -1 | 11* | 15* | -3 | -18 | -3 | -3
Nc1[nH]c(C(=O)c2ccccc2)c(-c2ccc3ccccc3c2)c1C(=O)NCCc1ccc(Cl)cc1 | x | -17 | -11 | x | x | x | x
Cc1ccc2oc(=O)c3cc(C(=O)NCCCN4CCc5ccccc5C4)sc3c2c1 | 2 | -82 | -55 | 0 | -7 | x | x
O=C(C[n+]1cccc(CNC(=O)c2ccc(OC(F)F)cc2)c1)Nc1cccc(C(F)(F)F)c1 | 1 | 12* | 0 | -1 | -15 | -3 | 4
CC1(C(=O)NS(=O)(=O)c2ccc(F)cc2F)CCN1C(=O)c1cccc(F)c1 (stereo unspecified) | x | 9 | 12* | x | x | -7 | 0
OCCNc1nc(-c2cccnc2)nc2ccccc12 | 2 | -6 | -6 | -1 | -14 | x | x
COc1ccc([C@H]2CC(=O)C=C(/C=C/c3ccccc3)C2)cc1OC | x | 16* | 11* | x | -1 | -3 | -3
Nc1nc(-c2ccco2)nn1C(=O)c1ccc(Cl)cc1 | -1 | 5 | 9.8* | -1 | -9 | -6 | -9
Cc1c(NC(=O)C2CCCN2S(=O)(=O)c2ccccc2)c(=O)n(-c2ccccc2)n1C (stereo unspecified) | -3 | 13* | 5 | -3 | 0 | 4 | -5
CC1CCCCN1C(=O)C(Cc1ccccc1)N1C(=O)C2CCCCC2C1=O (stereo unspecified) | -1 | 11* | 11* | -3 | -8 | -3 | -3
CC1(C(=O)Nc2ccc(Cl)c(Cl)c2)CCN1C(=O)C1CCCCC1 (stereo unspecified) | x | 4 | 16* | x | x | -5 | -3
NS(=O)(=O)c1cccc(NC(=O)c2cc3ccccc3o2)c1 | -1 | -4 | 11* | 0 | -16 | -4 | -2
CN1C(=O)SC(Nc2ccccc2)C1=O (stereo unspecified) | -2 | 8 | 9.5* | -4 | -1 | -1 | 2
Nc1ccc(C(=O)N/N=C\C=C\c2cccc([N+](=O)[O-])c2)cc1 | -2 | 16* | 15* | -4 | 1 | -17 | 2
